Laboratory results published in ChEMBL document CHEMBL4219243, “Characterization of Protease-Activated Receptor (PAR) ligands: Parmodulins are reversible allosteric inhibitors of PAR1-driven calcium mobilization in endothelial cells” (Bioorg Med Chem, 2018).
Activity calls are given as the source filed them. The calls are words filed in the database; no cut-off is given here.

Legend:
[1] = molecular target: T1, Proteinase-activated receptor 1 (Homo sapiens, UniProt P25116); experiment: (§1) Antagonist activity at PAR1 in human EAhy926 cells assessed as inhibition of TFLLRN-NH2-induced intracellular calcium mobilization pretreated for 15 mins followed by TFLLRN-NH2 addition measured at 5 secs interval for 250 secs by Fluo-4/AM dye based fluorescence assay; format: functional, cell-based
T1 sequence (P25116 whole entry): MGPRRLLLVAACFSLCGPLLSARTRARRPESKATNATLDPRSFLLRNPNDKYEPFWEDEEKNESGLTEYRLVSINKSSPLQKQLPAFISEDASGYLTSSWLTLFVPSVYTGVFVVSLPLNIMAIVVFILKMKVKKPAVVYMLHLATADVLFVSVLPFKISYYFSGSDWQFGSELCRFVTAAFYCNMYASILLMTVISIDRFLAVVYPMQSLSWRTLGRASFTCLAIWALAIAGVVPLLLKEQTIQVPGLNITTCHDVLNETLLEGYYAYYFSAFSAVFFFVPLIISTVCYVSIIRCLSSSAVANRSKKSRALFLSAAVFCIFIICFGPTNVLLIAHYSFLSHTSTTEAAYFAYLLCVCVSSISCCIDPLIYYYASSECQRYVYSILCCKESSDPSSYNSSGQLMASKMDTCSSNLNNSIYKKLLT
Method in brief: (§2)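 EA.hy926 cells were used at passage 2–11, seeded at 25,000/well and grown 40–48 h at 37 °C to >80% confluence. Cells were loaded with Fluo-4/AM (2 μM) in HBSS-HEPES containing 2.5 mM probenecid, pH 7.4, for 40–50 min, then washed twice. Antagonist in 10% DMSO vehicle was added for 15 min at 37 °C before agonist. Agonist was 5 μM TFLLRN-NH₂; ex 485/em 525 nm.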

[2] = molecular target: T2, Proteinase-activated receptor 1 (Homo sapiens) (UniProt P25116); experiment: as §1; format: functional, cell-based; set-up: concentration or dose not given beside the values; method in brief: as §2
T2 sequence (whole entry): T1 sequence (P25116 whole entry)

[3] = molecular target: T3, Proteinase-activated receptor 2 (Homo sapiens, UniProt P55085); experiment: Antagonist activity at PAR2 in human EAhy926 cells assessed as inhibition of SLIGKV-NH2-induced intracellular calcium mobilization pretreated for 15 mins followed by SLIGKV-NH2 addition measured at 5 secs interval for 250 secs by Fluo-4/AM dye based fluorescence assay; format: functional, cell-based
T3 sequence (P55085 whole entry): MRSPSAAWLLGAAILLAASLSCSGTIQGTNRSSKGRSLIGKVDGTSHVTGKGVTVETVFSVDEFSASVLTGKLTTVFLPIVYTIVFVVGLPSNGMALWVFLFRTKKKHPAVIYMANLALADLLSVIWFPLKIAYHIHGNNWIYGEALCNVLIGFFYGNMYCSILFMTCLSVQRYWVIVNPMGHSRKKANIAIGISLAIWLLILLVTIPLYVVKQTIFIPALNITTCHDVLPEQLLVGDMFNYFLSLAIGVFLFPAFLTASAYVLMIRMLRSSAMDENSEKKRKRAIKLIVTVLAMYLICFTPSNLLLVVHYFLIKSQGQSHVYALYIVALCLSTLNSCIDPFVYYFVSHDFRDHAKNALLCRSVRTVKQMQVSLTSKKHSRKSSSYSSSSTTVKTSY
Method in brief: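 EA.hy926 monolayers (25,000 cells/well, 40–48 h) were loaded with 2 µM Fluo-4/AM for 40–50 min at 37 °C in HBSS-HEPES with 2.5 mM probenecid, pH 7.4. Antagonist in 10% DMSO vehicle was added for 15 min at 37 °C, then SLIGKV-NH2 (5 µM for curves, 3.16 µM for selectivity). Read at ex485/em525, 20 basal scans. Peak RFU/basal was normalised to a same-column vehicle well; curves from ≥3 repeats fitted by 4-parameter regression.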

[4] = molecular target: T2, Proteinase-activated receptor 1 (Homo sapiens); experiment: Antagonist activity at PAR1 in human EAhy926 cells assessed as inhibition of TFLLRN-NH2-induced intracellular calcium mobilization at 10 uM pretreated for 15 mins followed by TFLLRN-NH2 addition measured at 5 secs interval for 250 secs by Fluo-4/AM dye based fluorescence assay; format: functional, cell-based
[5] = molecular target: Proteinase-activated receptor 2 (Homo sapiens) (UniProt P55085); format: functional, cell-based; settings: 0.316 uM
[6] = molecular target: T2, Proteinase-activated receptor 1 (Homo sapiens); format: functional, cell-based; settings: 0.316 uM
[7] = molecular target: T2, Proteinase-activated receptor 1 (Homo sapiens); experiment: Negative allosteric modulation of PAR1 in human EAhy926 cells assessed as inhibition of TFLLRN-NH2-induced intracellular calcium mobilization at 10 uM pretreated for 20 to 30 mins followed by compound washout and subsequent incubation for 10 mins prior to TFLLRN-NH2 addition measured at 5 secs interval for 250 secs by Fluo-4/AM dye based fluorescence assay; format: functional, cell-based
Method in brief: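 EA.hy926 cells grown 40–48 h to confluence, loaded with Fluo-4/AM in HBSS-HEPES with 2.5 mM probenecid for 40–50 min at 37 °C, washed. Antagonist or vehicle (10% DMSO) added for 20–30 min, then washed twice with buffer, 10 min at 37 °C each. TFLLRN-NH2 (5 μM) added; emission 525 nm (ex 485) read against basal.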

[8] = molecular target: Proteinase-activated receptor 2 (Homo sapiens) (UniProt P55085); experiment: Antagonist activity at PAR2 in human EAhy926 cells assessed as inhibition of SLIGKV-NH2-induced intracellular calcium mobilization at 10 uM pretreated for 15 mins followed by SLIGKV-NH2 addition measured at 5 secs interval for 250 secs by Fluo-4/AM dye based fluorescence assay; format: functional, cell-based
Method in brief: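 EA.hy926 monolayers were Fluo-4/AM-loaded (2 μM, with 2.5 mM probenecid in HBSS-HEPES) and pretreated 15 min at 37 °C with 10 μM antagonist in 10% DMSO vehicle. They were then stimulated with 3.16 μM SLIGKV-NH₂. Fluorescence (485/525 nm) was read every 5 s. The peak rise over basal, divided by basal, was normalized to the vehicle well.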

[9] = molecular target: T2, Proteinase-activated receptor 1 (Homo sapiens); settings: 0.316 uM

In the case of `C#CCCC(=O)Nc1cccc(NC(=O)c2ccccc2Br)c1`, the IC50 ([1]; read-out: IC50) is reported as 81 µM, the IC50 ([1]; read-out: pIC50 (converted)) is reported as 100 µM and the inhibition [2] is reported as 79%.
For `CC[C@H](C)[C@H](NC(=O)[C@H](CC1CCCCC1)NC(=O)c1ccno1)C(=O)NCc1ccccc1OC`, the IC50 [3] was 1700 nM and the inhibition [4] was “inactive”.
In the case of `NCC[C@H](NC(=O)[C@H](Cc1ccc(F)c(F)c1)NC(=O)Nc1ccc2c(CN3CCCC3)nn(Cc3c(Cl)cccc3Cl)c2c1)C(=O)NCc1ccccc1`, the IC50 ([1]; read-out: IC50) is reported as 0.02 µM, the inhibition [5] is reported as “inactive” and the inhibition [6] is reported as “Active”.
In the case of `CCCC(=O)Nc1cccc(NC(=O)c2ccccc2Br)c1`, the IC50 ([1]; read-out: IC50) is reported as 0.85 µM, the inhibition [7] is reported as “Active” and the inhibition [8] is reported as “inactive”.
`CCOc1cc2c(c(F)c1OCC)C(=N)N(CC(=O)c1cc(N3CCOCC3)c(OC)c(C(C)(C)C)c1)C2` [ATOPAXAR] was tested, and the IC50 ([1]; read-out: IC50) was 0.033 µM, the inhibition [2] was 94% and the inhibition [5] was “inactive”.
Work on `CCCC(=O)Nc1cccc(NC(=O)c2ccccc2N=[N+]=[N-])c1` yielded an IC50 ([1]; read-out: IC50) of 94 µM and an inhibition [2] of 77%.
`CC(C)CC(=O)Nc1cccc(NC(=O)c2ccccc2Br)c1` was tested, and the IC50 ([1]; read-out: IC50) was 3.16 µM, the inhibition [2] was 74% and the inhibition [7] was “Active”.
`Clc1ccc(Cn2c(Cc3ccccc3)nc3ccccc32)cc1` was tested, and the inhibition [4] was “inactive”.
For `CCCCC(=O)Nc1cccc(NC(=O)c2ccccc2Br)c1`, the inhibition [2] was 49%.
For `C#CCCC(=O)NCC[C@H](NC(=O)[C@H](Cc1ccc(F)c(F)c1)NC(=O)Nc1ccc2c(CN3CCCC3)nn(Cc3c(Cl)cccc3Cl)c2c1)C(=O)NCc1ccccc1`, the IC50 ([1]; read-out: pIC50 (converted)) was 0.316 µM and the inhibition [2] was 76%.
`CCC(=O)Nc1cccc(NC(=O)c2ccccc2Br)c1` showed an IC50 ([1]; read-out: IC50) of 3.3 to 3.31 µM, an IC50 ([1]; read-out: pIC50 (converted)) of 3.16 µM and an inhibition [2] of 68%.
`CCOC(=O)N[C@@H]1CC[C@@H]2[C@@H](C1)C[C@H]1C(=O)O[C@H](C)[C@H]1[C@H]2/C=C/c1ccc(-c2cccc(F)c2)cn1` was tested, and the inhibition [5] was “inactive” and the inhibition [9] was “inactive”.
In the case of `CCCCNc1cccc(NC(=O)c2ccccc2Br)c1`, the IC50 ([1]; read-out: IC50) is reported as 0.97 µM, the inhibition [7] is reported as “Active” and the inhibition [8] is reported as “inactive”.
